Measured values gathered from unrelated publications.
Each line is one published result; the experiments were not run side by side.
Matrix: plasma

The Cmax of `Cc1ccc(C(=O)N(CCCN)[C@@H](c2oc3cc(Cl)ccc3c(=O)c2Cc2ccccc2)C(C)C)cc1` is reported as 817 ng/mL (human; intravenous, 6 mg/m², single dose, patients, infusion).
The Cmax of `CC(=O)Oc1ccccc1C(=O)O` is reported as 3480 ng/mL (human; oral, 650 mg, healthy volunteers).
The Cmax of `CNCc1ccc(-c2[nH]c3cc(F)cc4c3c2CCNC4=O)cc1` is reported as 2650 ng/mL (human; oral, 600 mg, multiple doses, twice daily, steady state).
For `CC(C)(O)c1ccccc1-c1ccc2[nH]c(/C=C/c3ccc(C(F)(F)F)cc3)nc2c1`, the Cmax was 7.66 ng/mL (male human; oral, 2 mg, single dose, fasted, healthy volunteers).
For `COc1cc(C(=O)NC2CCN(C)CC2)c(F)cc1Nc1ncc(C(F)(F)F)c(Oc2cccc3c2C(=O)N(C)C3)n1`, the Cmax was 430 nM (human; oral, 50 mg, multiple doses, once daily, steady state, patients).
`NS(=O)(=O)NCCNc1nonc1C(=NO)Nc1ccc(F)c(Br)c1` gave a Cmax of 4820 nM (human; oral, 600 mg, multiple doses, twice daily, steady state, patients).
The Cmax of `COc1cc2c(cc1OC)CN(CCc1ccc(NC(=O)c3cc(OC)c(OC)cc3NC(=O)c3cnc4ccccc4c3)cc1)CC2` is reported as 2500 nM (human; intravenous, 2 mg/kg, patients).
`CCc1nc2c(C)cc(N3CCN(CC(=O)N4CC(O)C4)CC3)cn2c1N(C)c1nc(-c2ccc(F)cc2)c(C#N)s1` gave a Cmax of 19000 ng/mL (human; oral, 1500 mg, single dose, fed, healthy volunteers).
For `CO[C@H]1CC[C@H](N2C(=O)CNc3ncc(-c4ccc(C(C)(C)O)nc4)nc32)CC1`, the Cmax was 293 ng/mL (human; oral, 30 mg, multiple doses, patients).
`CCOc1cc([C@@H](CS(C)(=O)=O)N2C(=O)c3cccc(NC(C)=O)c3C2=O)ccc1OC` gave a Cmax of 278 ng/mL (human; oral, 30 mg, single dose, healthy volunteers).
The Cmax of `Cn1cc(-c2ccc(S(=O)(=O)[C@@H]3C[C@@H](C(=O)NC4(C#N)CC4)N(C(=O)C4(C(F)(F)F)CC4)C3)c(C(F)(F)F)c2)cn1` is reported as 1070 ng/mL (human; oral, 300 mg, single dose, fasted, healthy volunteers).
`CCn1c(=O)c(-c2cc(NC(=O)Nc3ccccc3)c(F)cc2Br)cc2cnc(NC)cc21` has a Cmax of 525 ng/mL (human; oral, 200 mg, single dose, patients).
For `C[C@@]1(c2cc(NC(=O)c3ccc(C#N)cn3)ccc2F)C=CSC(N)=N1`, the Cmax was 148 ng/mL (human; oral, 30 mg, single dose).
For `O=C(/C=C/c1cccc(S(=O)(=O)Nc2ccccc2)c1)NO`, the Cmax was 106000 ng/mL (human; intravenous, 1900 mg/m², patients).
`COC(=O)N[C@@H](C)CNc1nccc(-c2cn(C(C)C)nc2-c2cc(Cl)cc(NS(C)(=O)=O)c2F)n1` gave a Cmax of 482 ng/mL (human; oral, 50 mg, single dose).
`CCCOc1ccc([C@H]2CNC(=O)N2c2ccc3[nH]cnc3c2)cc1` gave a Cmax of 565 ng/mL (human; oral, 200 mg, single dose, fed, healthy volunteers).
With `O=C(Nc1c(Cl)cncc1Cl)c1ccc(OC(F)F)c(OCC2CC2)c1` the Cmax was 9.2 ng/mL (human; oral, 0.375 mg, single dose, fasted).
With `CC(C)(C(=O)N1CCOc2c(C#N)cncc2C1)C(F)F` the Cmax was 555 ng/mL (human; oral, 40 mg, single dose, fasted, healthy volunteers).
`Cn1c(=O)oc2ccc(-c3ccc(C[C@@H](C#N)NC(=O)[C@@H]4CNCCCO4)cc3)cc21` has a Cmax of 668 nM (male human; oral, 35 mg, single dose, healthy volunteers).
